Consider 29 compounds from ChEMBL document CHEMBL3593226, “Discovery of small molecules with vasodilating characteristics and adjustable hydrolytic behavior” (Bioorg Med Chem, 2015).

In data set [1] the test system is Aorta. The data set is described as follows: Vasodilating activity in potassium chloride-mediated precontracted guinea pig aorta compound treated every 45 mins by chart recorder analysis. In kind it is functional, tissue-based. As to conditions: Cavia porcellus, 0.75 h. In short, it runs like this:
(§1)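 Guinea pig aortic or pulmonary artery rings held at 19.6 mN resting tension and precontracted with 90 mM KCl. Compound added cumulatively every 45 min after a control period, with relaxation recorded on a chart recorder. Solvent-only effect subtracted. Mean ± SEM of 3–5 experiments; paired Student's t-test.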

A short description of data set [2]: Vasodilating activity in potassium chloride-mediated precontracted guinea pig pulmonary artery compound treated every 45 mins by chart recorder analysis. In kind it is functional, tissue-based, Cavia porcellus. In short, it runs like this: as §1
The test system of the next data set is Ileum. The data set can be described thus: Spasmolytic activity in potassium chloride-mediated precontracted guinea pig terminal ileum compound treated every 45 mins by chart recorder analysis. In kind it is functional, tissue-based. Conditions: Cavia porcellus, 0.75 h. In short, it runs like this: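 Guinea pig terminal ileum held at 4.9 mN resting tension and precontracted with 60 mM KCl. Compound added cumulatively every 45 min after a control period, with relaxation recorded on a chart recorder. Solvent-only effect subtracted. Stocks in distilled water or DMSO. Mean ± SEM of 3–5 experiments.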

The nature of data set [3]: Inotropic activity in electrically-stimulated guinea pig papillary muscle compound treated every 45 mins by chart recorder analysis. In kind it is functional, tissue-based. As to conditions: Cavia porcellus, 0.75 h. The procedure, abridged: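 Guinea pig papillary muscles driven electrically at 1 Hz, 3 ms pulses, amplitude 10% above threshold; resting tension 3.92 mN. After a 30 min control period, compound added cumulatively until steady state. Contraction force recorded on a chart recorder; solvent-only effect subtracted. Mean ± SEM of 4–5 experiments; paired t-test.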

The subject of the next data set is Right cardiac atrium. The data set is described as follows: Chronotropic activity in electrically-stimulated guinea pig right atrium compound treated every 45 mins by chart recorder analysis. In kind it is functional, tissue-based. As to conditions: Cavia porcellus, 0.75 h. In short, it runs like this: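 Isolated guinea pig right atria, resting tension 10.37 mN. After a 30 min control period, compound added cumulatively to the bath until steady state. Rate change recorded on a chart recorder; solvent-only effect subtracted. Stocks in distilled water or DMSO. Mean ± SEM of 4–5 experiments; paired Student's t-test.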

Data set [4] in a line: Stability of the compound in D2O assessed as degradation product ratio at 20 mg/ml at 20 degC after 24 hrs by 1H-NMR spectroscopic analysis. In kind it is ADME. The procedure, abridged:
(§2)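 Compound dissolved in D2O and kept at 20 °C. 1H NMR spectra taken at 1, 3, 5, 7 and 24 h, in triplicate. Compound-to-degradation-product ratio (%) used to follow hydrolysis. Half-life obtained from an equation fitted to the time-course data. Mean ± SEM of three independent experiments.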

Data set [5] in a line: Stability of the compound in D2O assessed as compound remaining at 20 mg/ml at 20 degC after 24 hrs by 1H-NMR spectroscopic analysis. In kind it is physicochemical. Conditions: read-out: Stability. The procedure, abridged: as §2
Data set [6] can be described thus: Half life of the compound in D2O at 20 mg/ml at 20 degC by 1H-NMR spectroscopic analysis. In kind it is physicochemical. The procedure, abridged:
as §2

For data set [7], the system named is Aorta. The data set is described as follows: Vasodilating activity in potassium chloride-mediated precontracted guinea pig aorta at EC50 compound incubated in sealed tube filled with distilled water at room temperature for 24 hrs prior to testing by chart recorder analysis. Conditions: Cavia porcellus. In kind it is functional, tissue-based. The procedure, abridged: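 Compound dissolved in distilled water and kept sealed at room temperature for 24 h. The solution was then added at a single concentration to guinea pig aortic rings precontracted with 90 mM KCl. Change in contraction force recorded on a chart recorder for 5 min. Mean ± SEM of three experiments.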

For data set [8], the system named is Aorta. The data set is described as follows: Vasodilating activity in potassium chloride-mediated precontracted guinea pig aorta at EC50 compound treated every 45 mins by chart recorder analysis in presence of 30 uM KATP channel inhibitor glibenclamide. In kind it is functional.
For data set [9], the system named is Aorta. The data set can be described thus: Vasodilating activity in potassium chloride-mediated precontracted guinea pig aorta at EC50 compound treated every 45 mins by chart recorder analysis in presence of 100 uM KATP channel inhibitor glibenclamide. In kind it is functional.
The test system of data set [10] is Aorta. The data set is described as follows: Vasodilating activity in potassium chloride-mediated precontracted guinea pig aorta at EC50 compound treated every 45 mins by chart recorder analysis in presence of 100 uM eNOS inhibitor nitro-L-arginine. Conditions: Cavia porcellus. In kind it is functional, tissue-based.
A short description of data set [11]: Stability of the compound in D2O at 20 mg/ml at 20 degC measured over 24 hrs by 1H-NMR spectroscopic analysis. In kind it is physicochemical. In short, it runs like this: as §2

Active and inactive are the calls of the source.

As a reminder, the EC50 is the concentration needed to bring the measured effect to its halfway point. Read a low EC50 as higher potency in that assay. With `Cc1nccn1C(=S)SCc1ccccc1`, the EC50 in the data set with Aorta [1] is 3.4 µM; in data set [2] it was 13 µM; with Ileum, 16 µM; in data set [3], over 100 µM; in the data set on Right cardiac atrium, 16 µM.
Consider `COc1cc(CSC(=S)n2ccnc2)cc(OC)c1OC`, for which the concentration for a half-maximal effect (EC50) is 3 µM in the data set with Aorta [1]; 7.9 µM in data set [2]; 15 µM in the data set on Ileum; 27 µM in data set [3]; over 100 µM in the data set with Right cardiac atrium.
Take `CCCOC(=S)N1CCN(C)CC1`: the concentration for a half-maximal effect (EC50) (in the data set on Aorta [1]; in data set [2]; in the data set with Ileum; in [3]; in the data set with Right cardiac atrium) was over 100 µM each time.
With `C[N+](C)(C)CCOC(=S)OCC[N+](C)(C)C`, the EC50 (in the data set on Aorta [1]; in data set [2]; in the data set on Ileum; in data set [3]; with Right cardiac atrium) was over 100 µM throughout.
For orientation: half-life means the time in which the quantity being followed falls by half. On to `CCOC(=S)n1ccnc1.Cl`, for which the concentration giving a half-maximal response (EC50) in the data set with Aorta [1] is 53 µM; in data set [2], 19 µM; in the data set with Ileum, 4.8 µM; in data set [3], over 100 µM; in the data set with Right cardiac atrium, over 100 µM. Also, the Ratio in [4] is listed as 0.35. Moreover, the remaining at 24 h, 20 mg/ml in data set [5] was 26%. The same compound showed a half-life at 20 mg/ml in [6] of 6.5 h. Moreover, the result in the data set with Aorta [7] was inactive.
In the case of `CCCCOC(=S)OCCCN(C)C`, the EC50 is over 100 µM with Aorta [1]; over 100 µM in [2]; 17 µM with Ileum; 4.3 µM in data set [3]; over 100 µM in the data set on Right cardiac atrium.
As for `CCCCOC(=S)n1ccnc1`, the concentration for a half-maximal effect (EC50) with Aorta [1] is 13 µM; in data set [2], 23 µM; with Ileum, 21 µM; in [3], over 100 µM; in the data set on Right cardiac atrium it was over 100 µM.
For `CCCOC(=S)n1ccnc1`, the EC50 in the data set with Aorta [1] is 30 µM; in data set [2] it was 100 µM; with Ileum, 21 µM; in [3], over 100 µM; in the data set with Right cardiac atrium it was over 100 µM.
For `S=C(SCc1ccccc1)n1ccnc1`, the EC50 was 20 µM in the data set on Aorta [1]; 63 µM in data set [2]; 40 µM with Ileum; 30 µM in data set [3]; over 100 µM with Right cardiac atrium.
In the same order, the values of `CSC(=S)n1c(C)nc2ccccc21` are 23 µM, 25 µM, 26 µM, 56 µM and over 100 µM.
Consider `Cl.S=C(OC1CCCCC1)n1ccnc1`, for which the EC50 with Aorta [1] is 14 µM; in data set [2], 24 µM; in the data set on Ileum it was over 100 µM; in data set [3], over 100 µM; with Right cardiac atrium, over 100 µM. In [4], the Ratio is 0.09. Moreover, the remaining at 24 h, 20 mg/ml in data set [5] was found to be 8%. In data set [6], this compound gave a half-life at 20 mg/ml of 12.3 h. The result in the data set with Aorta [8] (Cavia porcellus), with Aorta [7], with Aorta [9] (Cavia porcellus) and with Aorta [10] was inactive.
As for `CSC(=S)n1ccnc1.Cl`, the EC50 in the data set on Aorta [1] is 7.8 µM; in [2] it was 6.9 µM; in the data set on Ileum, 5.7 µM; in data set [3] it was 78 µM; in the data set on Right cardiac atrium, over 100 µM. The Stability result in [11] was “Stable”. The Activity in the data set with Aorta [8] and in the data set with Aorta [9] was 50% each time.
`CCCOC(=S)OCCN(C)C`: the EC50 was over 100 µM in the data set on Aorta [1]; over 100 µM in data set [2]; over 100 µM in the data set on Ileum; 58 µM in [3]; over 100 µM in the data set with Right cardiac atrium.
Take `COc1ccc(CSC(=S)n2ccnc2)cc1`: the EC50 in the data set with Aorta [1] was 13 µM; in data set [2], 24 µM; in the data set on Ileum, over 100 µM; in data set [3], over 100 µM; in the data set with Right cardiac atrium, over 100 µM.
For `S=C(N1CCCCC1)n1ccnc1`, the EC50 (with Aorta [1]; in data set [2]; with Ileum; in data set [3]; with Right cardiac atrium) was over 100 µM throughout.
In the case of `S=C(OC1CCCC1)n1ccnc1`, the half-maximal effective concentration (EC50) was 36 µM in the data set on Aorta [1]; over 100 µM in [2]; 16 µM in the data set with Ileum; over 100 µM in [3]; over 100 µM in the data set with Right cardiac atrium.
For `O=C(OC1CCCCC1)n1ccnc1`, the half-maximal effective concentration (EC50) (in the data set on Aorta [1]; in data set [2]; in the data set with Ileum; in data set [3]; with Right cardiac atrium) was over 100 µM throughout.
On to `CC(C)OC(=S)n1ccnc1`, for which the half-maximal effective concentration (EC50) with Aorta [1] was 46 µM; in data set [2], over 100 µM; in the data set with Ileum it was 21 µM; in data set [3], over 100 µM; in the data set with Right cardiac atrium it was over 100 µM.
For `CCCCCCOC(=S)OCCCN(C)C`, the EC50 with Aorta [1] was over 100 µM; in data set [2], over 100 µM; in the data set with Ileum, 16 µM; in [3], 5.9 µM; in the data set on Right cardiac atrium, 35 µM.
In the case of `CSC(=S)n1ccnc1C`, the EC50 in the data set with Aorta [1] is 6.3 µM; in data set [2], 11 µM; in the data set with Ileum, 9.5 µM; in data set [3], over 100 µM; in the data set on Right cardiac atrium, over 100 µM.
With `CCOC(=S)N1CCN(C)CC1`, the concentration giving a half-maximal response (EC50) (in the data set with Aorta [1]; in [2]; in the data set on Ileum; in data set [3]; in the data set on Right cardiac atrium) was over 100 µM throughout.
Turning to `CCOC(=O)CCSC(=S)n1ccnc1`, the EC50 is 16 µM with Aorta [1]; 20 µM in [2]; 32 µM in the data set on Ileum; over 100 µM in data set [3]; over 100 µM in the data set on Right cardiac atrium.
As to `CCOC(=S)OCCCN(C)C`, the half-maximal effective concentration (EC50) (with Aorta [1]; in [2]; in the data set with Ileum; in data set [3]; with Right cardiac atrium) was over 100 µM throughout.
Turning to `CCOC(=S)OCCN(C)C`, the EC50 (in the data set on Aorta [1]; in data set [2]; in the data set on Ileum; in data set [3]; in the data set on Right cardiac atrium) was over 100 µM in each case.
Regarding `CN(C)CCOC(=S)OCCN(C)C`, the half-maximal effective concentration (EC50) (with Aorta [1]; in [2]; with Ileum; in data set [3]; in the data set on Right cardiac atrium) was over 100 µM each time.
Regarding `CC(C)OC(=O)n1ccnc1`, the EC50 (in the data set on Aorta [1]; in data set [2]; in the data set on Ileum; in [3]; in the data set on Right cardiac atrium) was over 100 µM each time.
As for `CC(C)CN(CC(C)C)C(=S)n1ccnc1`, the 50% effective concentration (EC50) in the data set with Aorta [1] worked out at 14 µM; in data set [2] it was 26 µM; in the data set on Ileum, 17 µM; in data set [3], 6.5 µM; in the data set with Right cardiac atrium, 48 µM.
The matching figures for `CCCOC(=S)OCCCN(C)C`: over 100 µM, over 100 µM, over 100 µM, 37 µM and over 100 µM.
In the same order, the values of `CC(=O)OCCSC(=S)n1ccnc1` are 5.8 µM, 24 µM, over 100 µM, 77 µM and over 100 µM.
